# Key:
# [1] = target: ALK tyrosine kinase receptor (Homo sapiens) (UniProt Q9UM73); experiment: Inhibition of ALK (unknown origin) at 10 nM relative to control
# [2] = target: Receptor tyrosine-protein kinase erbB-4 (Homo sapiens) (UniProt Q15303); experiment: Inhibition of ErbB4 (unknown origin) at 1000 nM relative to control
# Method in brief: (§1)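 Purified recombinant kinase domains run in ELISA on precoated poly(Glu,Tyr) 4:1 (20 µg/mL) with 10 µM ATP in 50 mM HEPES pH 7.4, 50 mM MgCl2, 0.5 mM MnCl2, 0.2 mM Na3VO4, 1 mM DTT; 1% DMSO control; 60 min at 37 °C. Phosphotyrosine read by PY99 antibody, HRP anti-mouse IgG, OPD/H2O2 at 490 nm; inhibition = [1−A490/A490control]×100%; two separate experiments.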
# [3] = target: Fibroblast growth factor receptor 2 (Homo sapiens) (UniProt P21802); experiment: Inhibition of FGFR2 phosphorylation in human SNU-16 cells after 2 hrs by Western blot analysis; assay type: cell-based
# Fibroblast growth factor receptor 2 (Homo sapiens), sequence (P21802 22-821 limits assumed): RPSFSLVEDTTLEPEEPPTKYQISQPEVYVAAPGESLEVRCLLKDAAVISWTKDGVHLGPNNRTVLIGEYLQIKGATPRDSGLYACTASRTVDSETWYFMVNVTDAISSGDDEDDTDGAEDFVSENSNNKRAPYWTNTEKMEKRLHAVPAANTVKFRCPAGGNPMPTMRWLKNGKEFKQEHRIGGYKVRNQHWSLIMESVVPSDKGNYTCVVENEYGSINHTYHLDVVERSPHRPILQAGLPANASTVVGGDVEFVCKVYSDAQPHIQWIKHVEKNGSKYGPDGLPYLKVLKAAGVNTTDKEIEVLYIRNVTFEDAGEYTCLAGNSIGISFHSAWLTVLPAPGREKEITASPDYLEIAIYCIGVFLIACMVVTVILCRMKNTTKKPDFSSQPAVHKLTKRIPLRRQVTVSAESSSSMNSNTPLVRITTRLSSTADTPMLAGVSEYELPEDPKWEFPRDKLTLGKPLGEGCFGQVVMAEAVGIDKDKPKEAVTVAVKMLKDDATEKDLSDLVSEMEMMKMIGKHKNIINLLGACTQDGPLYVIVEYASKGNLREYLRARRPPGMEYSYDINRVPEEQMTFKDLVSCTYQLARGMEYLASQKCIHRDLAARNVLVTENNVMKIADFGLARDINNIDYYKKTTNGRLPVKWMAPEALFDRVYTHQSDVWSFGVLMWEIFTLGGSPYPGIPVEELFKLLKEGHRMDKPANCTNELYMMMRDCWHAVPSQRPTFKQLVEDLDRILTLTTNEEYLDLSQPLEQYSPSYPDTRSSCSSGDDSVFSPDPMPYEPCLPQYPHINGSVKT
# Method in brief: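 SNU-16 cells exposed to compound for 2 h at 37 °C, lysed in 1× SDS sample buffer, resolved by 10% SDS-PAGE and blotted to nitrocellulose; probed for phospho-FGFR, FGFR2, phospho-ERK, ERK and GAPDH, then HRP anti-rabbit or anti-mouse IgG; enhanced chemiluminescence detection.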
# [4] = target: Tyrosine-protein kinase JAK1 (Homo sapiens) (UniProt P23458); experiment: Inhibition of JAK1 (unknown origin) at 100 nM relative to control; method in brief: as §1
# [5] = target: Receptor tyrosine-protein kinase erbB-4 (Homo sapiens) (UniProt Q15303); experiment: Inhibition of ErbB4 (unknown origin) at 100 nM relative to control; method in brief: as §1
# [6] = target: Vascular endothelial growth factor receptor 2 (Homo sapiens) (UniProt P35968); experiment: Inhibition of VEGFR2 (unknown origin) at 10 nM relative to control
# Method in brief: (§2)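 ELISA with purified recombinant kinase on plates precoated with poly(Glu,Tyr) 4:1 at 20 µg/mL. ATP 10 µM in HEPES pH 7.4 buffer with MgCl2, MnCl2, Na3VO4 and DTT. Run 60 min at 37 °C. Detected with anti-phosphotyrosine PY99, HRP secondary antibody and o-phenylenediamine, read at 490 nm. Inhibition % = [1 − A490/A490 control]×100. 1% DMSO as negative control.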
# [7] = target: Cyclin-dependent kinase 1 (Homo sapiens) (UniProt P06493); experiment: Inhibition of CDK1 (unknown origin) at 100 nM relative to control
# [8] = target: Tyrosine-protein kinase JAK2 (Homo sapiens) (UniProt O60674); experiment: Inhibition of JAK2 (unknown origin) at 10 nM relative to control; method in brief: as §1
# [9] = target: Tyrosine-protein kinase BTK (Homo sapiens) (UniProt Q06187); experiment: Inhibition of BTK (unknown origin) at 100 nM relative to control
# [10] = target: Receptor-type tyrosine-protein kinase FLT3 (Homo sapiens) (UniProt P36888); experiment: Inhibition of FLT-3 (unknown origin) at 100 nM relative to control; method in brief: as §1
# [11] = target: Vascular endothelial growth factor receptor 1 (Homo sapiens) (UniProt P17948); experiment: Inhibition of VEGFR1 (unknown origin) at 1000 nM relative to control; method in brief: as §2
# [12] = target: Fibroblast growth factor receptor 2 (Homo sapiens) (UniProt P21802); experiment: Inhibition of FGFR2 (unknown origin) at 1000 nM relative to control; method in brief: as §1
# [13] = target: Proto-oncogene tyrosine-protein kinase Src (Homo sapiens) (UniProt P12931); experiment: Inhibition of c-Src (unknown origin) at 1000 nM relative to control; method in brief: as §2
# [14] = target: Macrophage colony-stimulating factor 1 receptor (Homo sapiens) (UniProt P07333); experiment: Inhibition of CSF-1R (unknown origin) at 1000 nM relative to control
# [15] = target: Focal adhesion kinase 1 (Homo sapiens) (UniProt Q05397); experiment: Inhibition of FAK (unknown origin) at 10 nM relative to control; method in brief: as §1
# [16] = target: Insulin-like growth factor 1 receptor (Homo sapiens) (UniProt P08069); experiment: Inhibition of IGF1R (unknown origin) at 1000 nM relative to control; method in brief: as §1
# Insulin-like growth factor 1 receptor (Homo sapiens), sequence (P08069 31-736 limits assumed): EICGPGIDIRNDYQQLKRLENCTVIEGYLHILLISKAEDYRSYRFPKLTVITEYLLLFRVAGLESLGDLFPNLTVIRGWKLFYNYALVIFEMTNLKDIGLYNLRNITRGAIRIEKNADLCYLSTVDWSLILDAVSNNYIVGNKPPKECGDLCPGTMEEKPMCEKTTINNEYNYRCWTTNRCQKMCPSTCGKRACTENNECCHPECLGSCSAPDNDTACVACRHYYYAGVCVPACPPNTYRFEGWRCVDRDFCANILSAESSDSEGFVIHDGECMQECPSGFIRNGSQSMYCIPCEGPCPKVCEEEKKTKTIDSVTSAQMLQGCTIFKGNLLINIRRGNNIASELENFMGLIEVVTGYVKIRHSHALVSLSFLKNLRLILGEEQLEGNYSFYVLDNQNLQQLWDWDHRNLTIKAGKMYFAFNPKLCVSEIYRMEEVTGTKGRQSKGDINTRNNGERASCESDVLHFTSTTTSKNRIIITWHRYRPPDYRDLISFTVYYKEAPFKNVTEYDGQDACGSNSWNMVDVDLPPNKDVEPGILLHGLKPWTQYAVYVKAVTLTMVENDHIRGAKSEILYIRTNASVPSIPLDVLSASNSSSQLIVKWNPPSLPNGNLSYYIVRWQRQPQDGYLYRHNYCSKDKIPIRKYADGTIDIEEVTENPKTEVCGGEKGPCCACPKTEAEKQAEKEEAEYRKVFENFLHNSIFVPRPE
# Insulin-like growth factor 1 receptor (Homo sapiens), sequence (P08069 741-1367 limits assumed): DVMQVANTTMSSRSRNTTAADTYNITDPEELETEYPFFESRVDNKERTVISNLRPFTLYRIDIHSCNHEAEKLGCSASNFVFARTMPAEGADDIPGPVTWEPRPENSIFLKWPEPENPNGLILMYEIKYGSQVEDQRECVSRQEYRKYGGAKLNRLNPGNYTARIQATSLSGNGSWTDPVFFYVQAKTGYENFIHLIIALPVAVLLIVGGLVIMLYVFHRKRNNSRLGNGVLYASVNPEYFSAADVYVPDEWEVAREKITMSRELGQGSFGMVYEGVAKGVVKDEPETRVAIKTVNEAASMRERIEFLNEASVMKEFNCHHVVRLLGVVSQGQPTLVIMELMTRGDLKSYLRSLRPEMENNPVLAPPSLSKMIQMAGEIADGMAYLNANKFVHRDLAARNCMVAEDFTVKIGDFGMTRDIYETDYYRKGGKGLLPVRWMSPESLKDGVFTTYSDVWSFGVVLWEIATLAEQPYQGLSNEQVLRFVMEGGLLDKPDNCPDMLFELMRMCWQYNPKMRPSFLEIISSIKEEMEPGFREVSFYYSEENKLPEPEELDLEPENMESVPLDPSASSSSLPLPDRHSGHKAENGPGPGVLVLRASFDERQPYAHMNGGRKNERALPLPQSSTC
# [17] = target: Tyrosine-protein kinase JAK2 (Homo sapiens) (UniProt O60674); experiment: Inhibition of JAK2 (unknown origin) at 100 nM relative to control; method in brief: as §1
# [18] = target: Hepatocyte growth factor receptor (Homo sapiens) (UniProt P08581); experiment: Inhibition of c-Met (unknown origin) at 100 nM relative to control; method in brief: as §2
# Hepatocyte growth factor receptor (Homo sapiens), sequence (P08581 whole entry): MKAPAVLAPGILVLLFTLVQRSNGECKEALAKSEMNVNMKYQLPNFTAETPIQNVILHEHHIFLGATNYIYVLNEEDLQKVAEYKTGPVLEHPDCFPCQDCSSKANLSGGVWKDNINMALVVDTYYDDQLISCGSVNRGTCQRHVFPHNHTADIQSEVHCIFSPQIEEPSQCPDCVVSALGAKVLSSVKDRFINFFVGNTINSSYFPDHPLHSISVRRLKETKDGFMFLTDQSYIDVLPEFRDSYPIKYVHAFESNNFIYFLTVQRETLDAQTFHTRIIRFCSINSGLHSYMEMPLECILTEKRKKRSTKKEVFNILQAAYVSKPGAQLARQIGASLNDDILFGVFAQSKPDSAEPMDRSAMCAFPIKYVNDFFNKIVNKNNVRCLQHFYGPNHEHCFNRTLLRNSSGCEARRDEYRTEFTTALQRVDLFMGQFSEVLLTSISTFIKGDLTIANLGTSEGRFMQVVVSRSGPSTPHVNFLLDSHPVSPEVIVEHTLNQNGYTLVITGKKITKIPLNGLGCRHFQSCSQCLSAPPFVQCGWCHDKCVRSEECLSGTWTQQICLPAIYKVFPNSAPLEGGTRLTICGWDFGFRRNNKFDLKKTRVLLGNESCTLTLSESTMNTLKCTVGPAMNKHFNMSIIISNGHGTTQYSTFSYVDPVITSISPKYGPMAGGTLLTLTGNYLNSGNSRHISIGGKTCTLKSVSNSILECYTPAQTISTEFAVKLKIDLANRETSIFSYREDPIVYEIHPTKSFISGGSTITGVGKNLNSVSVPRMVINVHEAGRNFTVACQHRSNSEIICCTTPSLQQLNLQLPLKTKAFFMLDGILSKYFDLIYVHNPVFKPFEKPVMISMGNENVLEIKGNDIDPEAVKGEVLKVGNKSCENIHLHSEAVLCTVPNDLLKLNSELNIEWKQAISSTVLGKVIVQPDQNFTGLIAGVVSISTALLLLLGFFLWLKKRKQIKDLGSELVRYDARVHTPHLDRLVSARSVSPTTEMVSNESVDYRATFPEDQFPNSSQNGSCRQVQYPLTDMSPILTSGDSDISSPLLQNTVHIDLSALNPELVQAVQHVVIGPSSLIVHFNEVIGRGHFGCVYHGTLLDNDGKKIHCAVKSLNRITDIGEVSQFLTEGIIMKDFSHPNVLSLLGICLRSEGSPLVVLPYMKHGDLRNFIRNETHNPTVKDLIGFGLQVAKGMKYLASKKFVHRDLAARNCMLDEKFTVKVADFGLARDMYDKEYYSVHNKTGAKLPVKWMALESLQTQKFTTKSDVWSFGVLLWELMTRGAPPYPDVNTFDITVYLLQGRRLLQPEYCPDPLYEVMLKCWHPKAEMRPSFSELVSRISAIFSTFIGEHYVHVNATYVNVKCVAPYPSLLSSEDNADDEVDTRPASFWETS
# [19] = target: Fibroblast growth factor receptor 2 (Homo sapiens) (UniProt P21802); experiment: Inhibition of FGFR2 (unknown origin) at 10 nM relative to control; method in brief: as §1
# [20] = target: Hepatocyte growth factor receptor (Homo sapiens) (UniProt P08581); experiment: Inhibition of c-Met (unknown origin) at 10 nM relative to control; method in brief: as §2
# [21] = target: Receptor tyrosine-protein kinase erbB-4 (Homo sapiens) (UniProt Q15303); experiment: Inhibition of ErbB4 (unknown origin) at 10 nM relative to control; method in brief: as §1
# [22] = target: Tyrosine-protein kinase BTK (Homo sapiens) (UniProt Q06187); experiment: Inhibition of BTK (unknown origin) at 1000 nM relative to control
# [23] = target: Hepatocyte growth factor receptor (Homo sapiens) (UniProt P08581); experiment: Inhibition of c-Met (unknown origin) at 1000 nM relative to control; method in brief: as §2
# [24] = target: Mitogen-activated protein kinase 3 (Homo sapiens) (UniProt P27361); experiment: Inhibition of ERK1 (unknown origin) at 100 nM relative to control
# [25] = target: Fibroblast growth factor receptor 4 (Homo sapiens) (UniProt P22455); experiment: Inhibition of FGFR4 (unknown origin) at 100 nM relative to control; method in brief: as §1
# NCI-H1581 = experiment: Antitumor activity against human NCI-H1581 cells xenografted in nude mouse assessed as tumor growth inhibition at 20 mg/kg, po qd for 7 to 10 days relative to control; assay type: functional; settings: read-out: TGI
# Method in brief: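 Female nude mice, 4-6 weeks old. NCI-H1581 cells (5×10^6 in 200 µL) injected s.c., grown to 700-800 mm³, then 1-mm³ fragments implanted s.c. by trocar. At 100-150 mm³ animals were randomized (vehicle n=12, treated n=6) and dosed orally once daily for 7 days. Tumours measured twice weekly, volume = length×width²/2. TGI calculated from change in tumour volume versus vehicle on the final day, with Student's t-test.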
# [26] = target: Insulin-like growth factor 1 receptor (Homo sapiens) (UniProt P08069); experiment: Inhibition of IGF1R (unknown origin) at 100 nM relative to control; method in brief: as §1
# [27] = target: Cyclin-dependent kinase 6 (Homo sapiens) (UniProt Q00534); experiment: Inhibition of CDK6 (unknown origin) at 10 nM relative to control
# Receptor tyrosine-protein kinase erbB-4 (Homo sapiens), sequence (Q15303 whole entry, the tested form may be a part): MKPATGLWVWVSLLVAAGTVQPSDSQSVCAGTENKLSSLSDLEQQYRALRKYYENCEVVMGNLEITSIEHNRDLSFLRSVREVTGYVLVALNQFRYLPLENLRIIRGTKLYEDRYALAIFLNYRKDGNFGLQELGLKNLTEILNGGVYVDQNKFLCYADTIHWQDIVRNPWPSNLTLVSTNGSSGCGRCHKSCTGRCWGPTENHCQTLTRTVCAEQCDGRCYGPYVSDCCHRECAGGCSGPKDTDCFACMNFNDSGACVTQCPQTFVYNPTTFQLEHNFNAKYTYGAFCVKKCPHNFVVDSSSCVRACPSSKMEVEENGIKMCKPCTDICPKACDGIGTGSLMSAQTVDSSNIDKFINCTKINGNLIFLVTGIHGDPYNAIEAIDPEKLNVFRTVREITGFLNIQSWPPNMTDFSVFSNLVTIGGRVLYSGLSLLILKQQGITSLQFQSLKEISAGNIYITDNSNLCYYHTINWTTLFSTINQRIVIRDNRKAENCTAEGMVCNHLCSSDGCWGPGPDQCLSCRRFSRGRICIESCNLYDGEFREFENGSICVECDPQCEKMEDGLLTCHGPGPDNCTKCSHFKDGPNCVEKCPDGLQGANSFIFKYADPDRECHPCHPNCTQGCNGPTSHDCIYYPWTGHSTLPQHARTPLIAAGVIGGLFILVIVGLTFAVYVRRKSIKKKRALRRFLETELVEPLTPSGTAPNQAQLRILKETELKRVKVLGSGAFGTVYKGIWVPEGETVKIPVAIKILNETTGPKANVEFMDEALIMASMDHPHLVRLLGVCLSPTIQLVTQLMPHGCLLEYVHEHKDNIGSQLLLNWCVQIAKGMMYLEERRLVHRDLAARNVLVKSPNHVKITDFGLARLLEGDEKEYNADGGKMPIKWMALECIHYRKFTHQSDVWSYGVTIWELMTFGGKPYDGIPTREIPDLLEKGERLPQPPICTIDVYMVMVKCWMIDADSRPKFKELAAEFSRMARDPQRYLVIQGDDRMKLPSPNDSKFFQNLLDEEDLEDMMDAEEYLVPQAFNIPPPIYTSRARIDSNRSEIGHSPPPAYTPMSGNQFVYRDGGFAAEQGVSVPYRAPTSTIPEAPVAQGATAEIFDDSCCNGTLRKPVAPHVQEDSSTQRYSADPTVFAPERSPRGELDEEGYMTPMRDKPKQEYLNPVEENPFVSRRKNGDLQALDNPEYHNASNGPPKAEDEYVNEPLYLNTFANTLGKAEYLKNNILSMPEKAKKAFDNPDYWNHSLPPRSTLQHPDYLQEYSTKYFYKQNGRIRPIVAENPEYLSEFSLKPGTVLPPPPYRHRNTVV
smiles,measurement,setting,value
Cc1ccc(C(=O)Nc2cccc(C(F)(F)F)c2)cc1-c1ccc2c(-c3cnn(C4CC4)c3)n[nH]c2c1,inhibition,[1],60%
same,inhibition,[2],36.9%
same,inhibition,[3],Dose-dependent effect
same,inhibition,[4],13.1%
same,inhibition,[5],0%
same,inhibition,[6],90.1%
same,inhibition,[7],1.4%
same,inhibition,[8],5.4%
same,inhibition,[9],47.1%
same,inhibition,[10],80.6%
same,inhibition,[11],86.6%
same,inhibition,[12],100%
same,inhibition,[13],96.8%
same,inhibition,[14],94.2%
same,inhibition,[15],1.1%
same,inhibition,[16],5.5%
same,inhibition,[17],2.5%
same,inhibition,[18],0.3%
same,inhibition,[19],67.8%
same,inhibition,[20],0.2%
same,inhibition,[21],0%
same,inhibition,[22],80.9%
same,inhibition,[23],47.5%
same,inhibition,[24],0.6%
same,inhibition,[25],27.2%
same,inhibition in vivo at 20 mg/kg,NCI-H1581,98.1%
same,inhibition,[26],8.2%
same,inhibition,[27],0.5%

# — ChEMBL document CHEMBL4411287, “Discovery and optimization of a series of 3-substituted indazole derivatives as multi-target kinase inhibitors for the treatment of lung squamous cell carcinoma” (Eur J Med Chem, 2019)
